In ChEMBL document CHEMBL1140721, “Development of potent purine-derived nitrile inhibitors of the trypanosomal protease TbcatB” (J Med Chem, 2008):

Assays:
Cathepsin B = Cathepsin B (Homo sapiens, UniProt P07858); assay: Inhibition of human liver cathepsin B
Method in brief: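 Human liver enzyme at 0.56 ng/mL final in sodium acetate pH 5.5 buffer with 4 mM DTT, 0.01% Triton X-100, 0.5 mM EDTA. 20 min room-temperature preincubation with inhibitor, then Z-Arg-Arg-AMC (10 µM final). Quadruplicate. Sigmoidal IC50 fit.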

Procathepsin L = Procathepsin L (Homo sapiens, UniProt P07711); assay: Inhibition of human liver cathepsin L
Method in brief: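 Inhibitor preincubated 20 min at room temperature before Z-Phe-Arg-AMC (10 µM final). Initial rate from fluorescence (ex 350/em 460 nm) over 10 min. Quadruplicate. Sigmoidal IC50 fit.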

[1] = target: T1, Cathepsin B-like cysteine protease (Trypanosoma brucei, UniProt Q6R7Z5); assay: Inhibition of Trypanosoma brucei cathepsin B-like cysteine protease
T1 sequence (Q6R7Z5 whole entry): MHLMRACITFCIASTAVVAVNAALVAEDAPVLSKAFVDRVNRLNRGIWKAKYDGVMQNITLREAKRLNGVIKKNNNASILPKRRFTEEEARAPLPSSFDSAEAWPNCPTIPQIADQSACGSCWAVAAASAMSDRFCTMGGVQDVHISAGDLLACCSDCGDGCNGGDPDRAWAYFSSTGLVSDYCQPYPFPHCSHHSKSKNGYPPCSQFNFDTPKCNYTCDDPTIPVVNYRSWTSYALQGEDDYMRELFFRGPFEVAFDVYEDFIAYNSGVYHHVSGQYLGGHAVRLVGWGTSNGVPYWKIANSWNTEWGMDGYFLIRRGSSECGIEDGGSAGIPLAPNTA
Method in brief: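 Recombinant TbcatB zymogen expressed in Pichia pastoris, purified by HIC and anion exchange, titrated with CA074; 35 nM final. Inhibitor preincubated 20 min at room temperature, then Z-Phe-Arg-AMC (10 µM final). Initial rate from fluorescence (ex 350/em 460 nm) over 10 min. Triplicate. Sigmoidal IC50 fit.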

Trypanosoma brucei = assay: Antitrypanosomal activity against Trypanosoma brucei; format: functional, organism-based
Method in brief: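 Culture-adapted bloodstream T. brucei grown in HMI-9 with pen/strep, 10% heat-inactivated FBS and 10% Serum Plus at 37 °C, 5% CO2, diluted to 1 × 10^4 cells/mL. Inhibitor added from DMSO, 48 h at 37 °C, then 1 h room-temperature equilibration. Cell Titer Glo luminescence read after 8 min. Quadruplicate. IC50 by curve fitting. Values shift up to 10-fold with FBS lot.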

Sequence of Procathepsin L (P07711 whole entry): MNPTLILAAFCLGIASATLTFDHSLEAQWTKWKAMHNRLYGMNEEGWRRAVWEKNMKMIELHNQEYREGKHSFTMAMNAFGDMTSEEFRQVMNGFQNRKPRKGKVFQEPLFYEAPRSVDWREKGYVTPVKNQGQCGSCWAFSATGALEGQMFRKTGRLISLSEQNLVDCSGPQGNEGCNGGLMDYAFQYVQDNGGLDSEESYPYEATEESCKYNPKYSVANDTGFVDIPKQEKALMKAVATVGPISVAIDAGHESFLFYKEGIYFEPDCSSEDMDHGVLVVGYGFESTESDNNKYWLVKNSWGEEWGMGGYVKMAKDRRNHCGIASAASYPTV

Compound | IC50 (Cathepsin B) | IC50 (Procathepsin L) | IC50 [1] | IC50 (Trypanosoma brucei) | EC50 (Trypanosoma brucei)
COc1ccc(Cn2cnc3c(NCc4ccc(Cl)cc4)nc(C#N)nc32)cc1 | > 30000 nM | > 30000 nM | 23000 nM | 270 nM | 
N#Cc1nc(NCc2ccccc2)c2ncn(Cc3cccc(C(F)(F)F)c3)c2n1 | > 30000 nM | > 30000 nM | 2800 nM | 260 nM | 
CCC(C)CNc1nc(C#N)nc2c1ncn2C1CCCC1 (configuration not stated) | > 30000 nM | 2380 nM | 14000 nM | 1100 nM | 
N#Cc1nc(NCc2ccc(Cl)c(Cl)c2)c2ncn(CCCO)c2n1 |  | 300 nM | 270 nM | 110 nM | 
N#Cc1nc(NCc2ccc(Cl)c(Cl)c2)c2ncn(CC(O)CO)c2n1 (configuration not stated) | > 30000 nM | 420 nM | 1200 nM | 450 nM | 
COC(CCn1cnc2c(NCc3ccc(Cl)c(Cl)c3)nc(C#N)nc21)OC | > 30000 nM | 500 nM | 3400 nM | 220 nM | 
N#Cc1nc(NCc2ccc(Cl)cc2)c2ncn(Cc3cccnc3)c2n1 | > 30000 nM | > 30000 nM | > 25000 nM | 500 nM | 
N#Cc1nc(NCc2ccc(Cl)cc2)c2ncn(Cc3cccc(C(F)(F)F)c3)c2n1 | > 30000 nM | > 30000 nM | > 25000 nM | 340 nM | 
N#Cc1nc(NCc2ccc(Cl)c(Cl)c2)c2ncn(Cc3ccccc3)c2n1 | > 30000 nM | 14900 nM | 15000 nM |  | 260 nM
N=C(N)c1ccc(/N=N/Nc2ccc(C(=N)N)cc2)cc1 [DIMINAZENE] | > 30000 nM |  |  | 20 nM | 
Cc1ccc(C(=O)Nc2ccc(S(=O)(=O)O)c3cc(S(=O)(=O)O)cc(S(=O)(=O)O)c23)cc1NC(=O)c1cccc(NC(=O)Nc2cccc(C(=O)Nc3cc(C(=O)Nc4ccc(S(=O)(=O)O)c5cc(S(=O)(=O)O)cc(S(=O)(=O)O)c45)ccc3C)c2)c1 [SURAMIN] | > 30000 nM |  |  | 130 nM | 

More lines, now with the values ahead:

IC50 (Cathepsin B) | IC50 (Procathepsin L) | IC50 [1] | IC50 (Trypanosoma brucei) | EC50 (Trypanosoma brucei) | Compound
> 30000 nM | 13500 nM | 3300 nM | 900 nM |  | N#Cc1nc(NCc2ccc(F)cc2)c2ncn(Cc3ccccc3)c2n1
> 30000 nM | 6680 nM | 18000 nM | 800 nM |  | N#Cc1nc(NCc2ccc(F)cc2)c2ncn(CCCCO)c2n1
 | 610 nM | 570 nM | 310 nM |  | N#Cc1nc(NCc2ccc(Cl)cc2)c2ncn(CCCO)c2n1
> 30000 nM | 780 nM | 2500 nM | 150 nM |  | COCCCn1cnc2c(NCc3ccc(Cl)c(Cl)c3)nc(C#N)nc21
> 30000 nM | 9620 nM | 8400 nM | 540 nM |  | CCCCn1cnc2c(NCc3ccc(Br)cc3)nc(C#N)nc21
> 30000 nM | > 30000 nM | > 25000 nM | 420 nM |  | N#Cc1nc(NCc2ccc(Br)cc2)c2ncn(CCCc3ccccc3)c2n1
> 30000 nM | 1820 nM | 4100 nM | 180 nM |  | CCCCn1cnc2c(NCc3ccc(Cl)c(Cl)c3)nc(C#N)nc21
 | 4150 nM | 4800 nM | 600 nM |  | N#Cc1nc(NCc2ccc(Cl)cc2)c2ncn(CCCCO)c2n1
> 30000 nM | 6840 nM | 7100 nM | 700 nM |  | CCCCn1cnc2c(NCc3ccc(F)cc3)nc(C#N)nc21
 | 2270 nM | 12000 nM |  | 2900 nM | N#Cc1nc(NCc2ccccc2)c2ncn(CCCO)c2n1
> 30000 nM | 800 nM | 930 nM | 60 nM |  | N#Cc1nc(NCc2ccc(Cl)c(Cl)c2)c2ncn(CCCCCO)c2n1
> 30000 nM | 870 nM | 800 nM | 320 nM |  | COCOCCn1cnc2c(NCc3ccc(Cl)c(Cl)c3)nc(C#N)nc21
> 30000 nM | 300 nM | 1400 nM | 600 nM |  | N#Cc1nc(NCc2ccc(Cl)c(Cl)c2)c2ncn(CCO)c2n1
> 30000 nM | 28900 nM | > 25000 nM | 1100 nM |  | N#Cc1nc(NCc2ccc(Br)cc2)c2ncn(Cc3ccccc3)c2n1
